Laboratory results as given in ChEMBL document CHEMBL1133629, “Cholic acid derivatives as 1,2,4,5-tetraoxane carriers: structure and antimalarial and antiproliferative activity” (J Med Chem, 2000).

Legend:
[1] = Antiproliferative activity in Fem-X of Human melanoma; format: functional
Procedure, shortened: (§1)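 Cells were maintained as monolayers at 37 °C, 5% CO2, in RPMI-1640 with 10% heat-inactivated FBS, 25 mM Hepes, pH 7.2. They were seeded at 2000 cells/well in triplicate, and five concentrations were added 20 h later from 8 mM DMSO stocks; DMSO-only controls. MTT was added at 72 h for 4 h, then SDS/HCl, with OD570 read the next day. Blank-corrected survival vs control; IC50 = 50% survival inhibition.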

Plasmodium falciparum [2] = assay: Antimalarial activity against Plasmodium falciparum African D6; format: functional, organism-based
Procedure, shortened: (§2)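 P. falciparum clones in human erythrocytes at 0.2% parasitemia and 1% hematocrit, in RPMI-1640 without folate or PABA plus 10% heat-inactivated human plasma. Compounds were diluted 2-fold 11 times ([…] range). Incubation was at 37 °C under 5% CO2/5% O2/90% N2, with [3H]hypoxanthine added at 42 h and 24 h further (66 h total). Cells were freeze-lysed, harvested and scintillation-counted; IC50 by nonlinear logistic dose-response fit.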

Plasmodium falciparum [3] = assay: Antimalarial activity in Plasmodium falciparum Indochina W2; format: functional, organism-based; procedure, shortened: as §2
HeLa = assay: Antiproliferative activity in HeLa cells of Human cervix carcinoma; format: functional, cell-based; procedure, shortened: as §1
CCRF-CEM = assay: Antiproliferative activity as Growth inhibition in CCRF-CEM Leukemia cell line; format: functional; conditions: Homo sapiens
Procedure, shortened: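 NCI 60-cell-line screen: 48-h continuous drug exposure, growth measured by sulforhodamine B protein assay. GI50 is the interpolated concentration giving +50 percentage growth.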

Plasmodium falciparum [4] = assay: Antimalarial activity in Plasmodium falciparum FCR3; format: functional, organism-based
FM3A = assay: Antiproliferative activity in Mouse mammary tumor FM3A; format: functional, cell-based
[5] = Selectivity, ratio of PHA-stimulated PBMC to D6 clone; format: functional
[6] = Selectivity, ratio of PHA-stimulated PBMC to PBMC; format: functional
[7] = Cytotoxic activity against phytohemagglutininin (PHA)-stimulated peripheral blood mononuclear cells (PBMC) inhibition; format: functional; conditions: Homo sapiens; read-out: Cytotoxicity IC50
Procedure, shortened: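 PBMC were isolated from heparinized blood of three healthy volunteers by density-gradient centrifugation and seeded at 100 000 cells/well in RPMI-based medium. Stimulated cultures received PHA at 5 µg/mL final; non-stimulated cultures received none. Compound dilutions were added 2 h later in triplicate, with medium-only controls. IC50 was determined for each donor.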

| IC50 (HeLa; hela) [nM] | Compound | IC50 [1] [nM] | IC50 (Plasmodium falciparum [2]) [nM] | IC50 (Plasmodium falciparum [3]) [nM] | IC50 (HeLa; Homo sapiens, HeLa) [nM] | GI50 (CCRF-CEM) [nM] | EC50 (Plasmodium falciparum [4]) [nM] | EC50 (FM3A) [nM] | Ratio [5] | Ratio [6] | CC50 [7] [nM] |
| --- | --- | --- | --- | --- | --- | --- | --- | --- | --- | --- | --- |
| – | CC(=O)O[C@H]1C[C@H]2[C@@H]([C@H](OC(C)=O)C[C@@H]3C[C@]4(CC[C@@]32C)OO[C@@]2(CC[C@@]3(C)[C@H](C[C@@H](OC(C)=O)[C@@H]5[C@@H]3C[C@H](OC(C)=O)[C@]3(C)[C@@H](C(C)CCC(=O)O)CC[C@@H]53)C2)OO4)[C@@H]2CC[C@H](C(C)CCC(=O)O)[C@@]12C (some centres not stated) | 4.2 | > 99 | > 99 | 5.2 | 1.2 | – | – | – | – | – |
| 3.5 | CISPLATIN | – | – | – | – | – | – | – | – | – | – |
| – | COC(=O)CCC(C)[C@H]1CC[C@H]2[C@@H]3[C@H](OC(C)=O)C[C@@H]4C[C@]5(CC[C@]4(C)[C@H]3C[C@H](OC(C)=O)[C@]12C)OO[C@]1(CC[C@@]2(C)[C@H](C[C@@H](OC(C)=O)[C@@H]3[C@@H]2C[C@H](OC(C)=O)[C@]2(C)[C@@H](C(C)CCC(=O)OC)CC[C@@H]32)C1)OO5 (some centres not stated) | 19500 | > 96 | > 96 | 20500 | – | – | – | – | – | – |
| – | CC(=O)O[C@H]1C[C@H]2[C@@H]([C@H](OC(C)=O)C[C@@H]3C[C@]4(CC[C@@]32C)OO[C@@]2(CC[C@@]3(C)[C@H](C[C@@H](OC(C)=O)[C@@H]5[C@@H]3C[C@H](OC(C)=O)[C@]3(C)[C@@H](C(C)CCC(N)=O)CC[C@@H]53)C2)OO4)[C@@H]2CC[C@H](C(C)CCC(N)=O)[C@@]12C (some centres not stated) | 3100 | 23.7 | 18.8 | 3700 | 970 | – | – | – | – | – |
| – | CC(=O)O[C@H]1C[C@H]2[C@@H]([C@H](OC(C)=O)C[C@@H]3C[C@]4(CC[C@@]32C)OO[C@]2(CC[C@@]3(C)[C@H](C[C@@H](OC(C)=O)[C@@H]5[C@@H]3C[C@H](OC(C)=O)[C@]3(C)[C@@H](C(C)CCC(=O)O)CC[C@@H]53)C2)OO4)[C@@H]2CC[C@H](C(C)CCC(=O)O)[C@@]12C (some centres not stated) | 7.6 | > 99 | > 99 | 9.2 | – | – | – | – | – | – |
| – | C[C@@H]1CC[C@H]2[C@@H](C)C(=O)O[C@@H]3O[C@@]4(C)CC[C@@H]1[C@]32OO4 [ARTEMISININ] | – | 8.6 | 7.3 | – | – | 7.8 | 10000 | – | – | – |
| – | CC(=O)O[C@H]1C[C@H]2[C@@H]([C@H](OC(C)=O)C[C@@H]3C[C@]4(CC[C@@]32C)OO[C@]2(CC[C@@]3(C)[C@H](C[C@@H](OC(C)=O)[C@@H]5[C@@H]3C[C@H](OC(C)=O)[C@]3(C)[C@@H](C(C)CCC(N)=O)CC[C@@H]53)C2)OO4)[C@@H]2CC[C@H](C(C)CCC(N)=O)[C@@]12C (some centres not stated) | 6200 | 129 | 59.4 | 6000 | – | – | – | – | – | – |
| – | COC(=O)CCC(C)[C@H]1CC[C@H]2[C@@H]3[C@H](OC(C)=O)C[C@@H]4C[C@]5(CC[C@]4(C)[C@H]3C[C@H](OC(C)=O)[C@]12C)OO[C@@]1(CC[C@@]2(C)[C@H](C[C@@H](OC(C)=O)[C@@H]3[C@@H]2C[C@H](OC(C)=O)[C@]2(C)[C@@H](C(C)CCC(=O)OC)CC[C@@H]32)C1)OO5 (some centres not stated) | > 29000 | > 96 | > 96 | > 29000 | 14800 | – | – | – | – | – |
| – | CCCNC(=O)CCC(C)[C@H]1CC[C@H]2[C@@H]3[C@H](OC(C)=O)C[C@@H]4C[C@]5(CC[C@]4(C)[C@H]3C[C@H](OC(C)=O)[C@]12C)OO[C@@]1(CC[C@@]2(C)[C@H](C[C@@H](OC(C)=O)[C@@H]3[C@@H]2C[C@H](OC(C)=O)[C@]2(C)[C@@H](C(C)CCC(=O)NCCC)CC[C@@H]32)C1)OO5 (some centres not stated) | 23000 | 9.29 | 60.4 | 33000 | – | – | – | 10333 | >10700 | 96000 |
| – | CCCNC(=O)CCC(C)[C@H]1CC[C@H]2[C@@H]3[C@H](OC(C)=O)C[C@@H]4C[C@]5(CC[C@]4(C)[C@H]3C[C@H](OC(C)=O)[C@]12C)OO[C@]1(CC[C@@]2(C)[C@H](C[C@@H](OC(C)=O)[C@@H]3[C@@H]2C[C@H](OC(C)=O)[C@]2(C)[C@@H](C(C)CCC(=O)NCCC)CC[C@@H]32)C1)OO5 (some centres not stated) | 94000 | 20.1 | 30.1 | 166 | 100 | – | – | 12500 | >15900 | 251000 |
